# S1P4 antag – blocks the human S1P4 receptor | O95977 | S1P4-expressing cells, antagonist mode, reporter read-out | inhibition, % at 4.98 µM | 0.26% of 220,000 active; in the data active means inhibition above about 29%;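 further: 0% = wells stimulated with agonist and 100% = vehicle wells without agonist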
# Target sequence (O95977 whole entry, looked up): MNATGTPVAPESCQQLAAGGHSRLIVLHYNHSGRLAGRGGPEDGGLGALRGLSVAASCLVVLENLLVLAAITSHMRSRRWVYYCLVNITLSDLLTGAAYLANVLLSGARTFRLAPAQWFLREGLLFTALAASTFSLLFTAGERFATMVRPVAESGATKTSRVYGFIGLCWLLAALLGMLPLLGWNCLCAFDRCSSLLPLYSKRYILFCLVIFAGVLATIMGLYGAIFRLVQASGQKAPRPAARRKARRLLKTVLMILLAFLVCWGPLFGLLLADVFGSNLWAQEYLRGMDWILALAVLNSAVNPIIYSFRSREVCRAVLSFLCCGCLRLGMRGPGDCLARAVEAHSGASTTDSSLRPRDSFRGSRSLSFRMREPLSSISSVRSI
# S1P4 ag – human S1P4 receptor agonism; S1P4-expressing cell line, agonist reporter assay; O95977; activation, % at 4.98 µM; 0.35% of 220,000 active; in the data active means activation above about 11%;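 further: 0% = DMSO vehicle and 100% = reference agonist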
# NPY Y1 blocker – NPY-Y1 (human) receptor antagonism. 1% of 200,000 active. P25929. HEK293-CNG Y1 cells, membrane potential fluorescence; NPY at EC95, then isoproterenol. inhibition, % at 3.6 µM;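 active means inhibition above the campaign mean inhibition of all tested compounds plus 3 SD, cut at about 20% in these data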;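 further: 0% = DMSO wells given NPY plus isoproterenol and 100% = isoproterenol alone without NPY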
#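 System: HEK293 cells with Y1 receptor plus CNG channel / Probe or stimulus: NPY 25 nM then isoproterenol 1 µM plus Ro 20-1724 25 µM / Compound: one concentration, 3.6 µM, in 0.4% DMSO / Schedule: compound incubation 1 h at room temperature, readout 45 min post-stimulation / Measured by: membrane potential fluorescence / Read-out: % inhibition of NPY effect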
# NPY-Y2 PAM-ag – human NPY-Y2 potentiation or agonism, primary screen; cells expressing NPY-Y2, potentiator/agonist read-out; 0.45% of 220,000 active; activation, % at 3.6 µM; P49146; in the data active means activation above about 27%;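 further: cells stimulated with NPY near EC25 plus isoproterenol at EC100; 0% = vehicle plus submaximal agonist and 100% = vehicle plus saturating agonist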
# NPY Y2 blocker – antagonists of human neuropeptide Y receptor Y2; NPY-Y2 expressing cells, antagonist mode; inhibition, % at 2.7 µM; 0.99% of 140,000 active; AID 793; in the data active means inhibition above about 17%;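 further: 0% = vehicle with agonist challenge and 100% = reference antagonist with challenge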
# NPY-Y1 PAM-ag – potentiates or activates human NPY-Y1 receptor; P25929; NPY-Y1 expressing cells, potentiator/agonist activation; activation, % at 3.6 µM; 0.37% of 220,000 active; in the data active means activation above about 33%, passing the limit was not always enough;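 further: cells stimulated with NPY at EC10 then isoproterenol at EC100; 0% = low agonist plus stimulus and 100% = saturating agonist plus stimulus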
# Starred values were filed as active, the others as inactive; . = no result shown. A selection: hits, their analogues and other compounds. The true share with any hit is near 2.4%.
SMILES,S1P4 antag,S1P4 ag,NPY Y1 blocker,NPY-Y2 PAM-ag,NPY Y2 blocker,NPY-Y1 PAM-ag
O=C(Nc1nc2ccccc2n1CCOc1ccc(Cl)cc1)c1ccco1,-9,-4,24*,-90,31*,-102
O=[N+]([O-])c1cc(Oc2cccnc2)cc([N+](=O)[O-])c1,-9,-1,-1,-1,2,-21
O=C(Nc1nc2cc3c(cc2s1)OCO3)c1ccco1,-10,0,.,4,.,12
COc1ccc(Cc2nnc(NC(=O)CSc3ccc(C)cc3)s2)cc1OC,-5,1,22*,-20,9,-10
CCOc1ccc(-n2c(-c3ccc(Cl)cc3)c[n+]3c2SCC3)cc1,-8,1,5,14,.,5
O=C(NC1CCCCC1)C(c1ccco1)N(Cc1cccs1)C(=O)Cn1nnc2ccccc21 (configuration not stated),0,1,51*,0,42*,-37
O=C1c2ccccc2C(=O)c2c(NCCCN(CCO)CCO)cccc21,-5,0,-13,39*,.,53*
Clc1ccccc1N=C1SCCS1,8,2,.,-5,.,-5
FC(F)(F)COc1nc(N2CCOCC2)nc(N(c2ccccc2)c2ccccc2)n1,-12,2,21*,-8,20*,-21
Cc1nc(N2CCOCC2)c2c(C)c(C(=O)Nc3ccccc3Cl)sc2n1,-3,4,6,-10,.,-19
CC(CCc1ccccc1)NC(=O)/C=C/c1ccccc1 (configuration not stated),26,-3,16,-8,13,-22
CN(C)c1ccc(/C=C/c2ccc3c4ccccc4ccc3[n+]2-c2ccccc2)cc1,11,-3,11,58*,.,30
Cc1ccccc1-n1nc(CSc2nc3ccccc3[nH]2)c(-c2ccccc2)c1N,-10,1,12,11,8,-2
O=C(Cc1cccs1)N(Cc1ccco1)C1(C(=O)NC2CCCC2)CCCCC1,4,-1,61*,-5,26*,-3
Nc1c(C(O)(C(F)(F)F)C(F)(F)F)cc(C(O)(C(F)(F)F)C(F)(F)F)c2ccccc12,2,1,-26,77*,-7,48*
Cc1ccc(/C=C/C(=O)Nc2nc3ccccc3[nH]2)cc1,-21,3,-1,12,5,7
CC(NC(=O)CN1C(=O)NC(Cc2ccccc2)(Cc2ccccc2)C1=O)C12CC3CC(CC(C3)C1)C2 (configuration not stated),14,-1,130*,-90,161*,-127
CS(=O)(=O)c1ccc2nc(N)sc2c1,-1,-3,17,8,0,41*
CCOc1cccc2c1OC1(C)CC2NC(=O)N1c1ccc(OC)cc1 (configuration not stated),-14,0,-1,12,2,0
c1ccc(CN2CCN(c3nc(NCc4ccco4)c4ccccc4n3)CC2)cc1,-18,-3,31*,-16,28*,-26
CCN(CC)CCOC(=O)c1ccc([N+](=O)[O-])cc1,5,0,.,-11,.,14
CCCOC(=O)c1ccc(NC(=O)c2ccccc2OC)cc1,-7,0,21*,-35,.,-49
CCOc1cccc(C(=O)NC(=S)Nc2cccc(C)c2)c1,-7,-2,15,-20,2,-63
CCc1ccc(NC(=O)CN(c2ccc3c(c2)OCO3)S(=O)(=O)c2c(C)noc2C)cc1,-21,-2,3,-3,3,1
CCC(=O)N1CCN(c2ccccc2NC(=O)Cc2ccccc2)CC1,-34,-1,24*,-17,16,-17
SMILES,S1P4 antag,S1P4 ag,NPY Y1 blocker,NPY-Y2 PAM-ag,NPY Y2 blocker,NPY-Y1 PAM-ag
COC(=O)CNC(c1ccccc1)c1cc(C)ccc1NC(=O)c1cccc(Cl)c1 (configuration not stated),-17,0,28*,-6,17*,-27
Cc1cc(C)cc(SCc2noc(C(=O)NCC3CCCO3)c2C(=O)O)c1 (configuration not stated),7,1,17,-26,5,-13
Cc1cc(/C=c2/sc3nc4ccccc4n3c2=O)c(C)n1-c1ccccn1,-14,25*,-3,27,3,27
Cc1ccc(S(=O)(=O)N[C@H](C(=O)Oc2ccc3c(C(F)(F)F)cc(=O)oc3c2)c2ccccc2)cc1,41*,1,1,-2,6,4
Cc1cnc(C(=O)Nc2ccccc2-c2ccc(C)o2)cn1,5,-1,4,56*,3,101*
CC(Sc1nc(NCc2ccccc2)nc(N(C)C)n1)C(=O)Nc1ccccc1 (configuration not stated),-4,0,17,-41,12,-41
Nc1c(C(=O)NCc2ccco2)sc2nc(N3CCOCC3)c3c(c12)CCCC3,-22,-4,-4,-20,-3,-13
O=C(NCCN1CCOCC1)c1cnn2c(-c3ccccc3)cc(-c3ccccc3)nc12,4,-2,36*,-20,20*,-84
COc1ccc(OC)c(CNC(=O)Cc2c(C(=O)O)[nH]c3ccccc23)c1,7,0,-6,13,4,64*
Nc1ncc(Br)cc1S(=O)(=O)NCCC(=O)N1CCN(c2ccccn2)CC1,-3,-1,-2,3,-1,-1
COc1ccccc1OCCSc1nc2ccc([N+](=O)[O-])cc2s1,-6,0,1,-1,8,3
CC1CC(C)CN(c2oc(-c3ccco3)nc2C#N)C1 (configuration not stated),-10,-1,24*,3,27*,-33
O=C(OC1C2CCC1C1CN(CCc3ccccc3)CC12)c1ccccc1 (configuration not stated),8,2,44*,-14,42*,-26
CN(C)C(=O)N1CCCC(C(=O)NCc2cccs2)C1 (configuration not stated),-13,0,-6,5,1,7
COc1cc(OC)cc(C(=O)N[C@H](C(=O)OCC(=O)N2CCc3ccccc32)C(C)C)c1,-1,1,-6,-2,.,-12
Clc1ccc(Nc2ncn[nH]2)cc1,-10,2,7,5,0,11
Fc1ccccc1N1CCN(Cc2nc(-c3ccc(Cl)cc3Cl)no2)CC1,0,2,2,-13,16,-45
O=C(c1ccco1)c1cn(CC(=O)N2CCCC2)c2ccccc12,6,-3,-5,-8,.,-14
C/C(=C\C(=O)c1ccc(Br)cc1)NCc1ccc2c(c1)OCO2,4,-1,21*,-8,13,12
OC(CNCCNc1ncccc1C(F)(F)F)COc1ccc(F)cc1 (configuration not stated),7,-1,.,61*,.,86*
O=C(NC1CCCC1)C(c1ccsc1)N(Cc1ccccc1)C(=O)Cc1cccs1 (configuration not stated),9,0,60*,-21,33*,-34
